Laboratory results reported in ChEMBL document CHEMBL1777695, “Design and synthesis of pironetin analogues with simplified structure and study of their interactions with microtubules” (Eur J Med Chem, 2011).
The source made the active and inactive calls. The rule behind the calls is not given here.

Assays:
[1] = tested on: A2780; assay: Cytotoxicity against compound-sensitive human A2780 cells after 24 hrs by MTT assay; assay type: functional, cell-based; conditions: A2780, 24 h
Outline: (§1)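 MTT proliferation assay in ovarian carcinoma A2780 and P-glycoprotein-overexpressing A2780AD cells, grown in RPMI 1640 with 10% FCS, glutamine, antibiotics and 0.25 units/mL bovine insulin. IC50 (50% inhibition of proliferation) is the mean ± standard error of two independent experiments in duplicate. Relative resistance is IC50 in A2780AD divided by IC50 in A2780.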

[2] = tested on: A549; assay: Induction of apoptosis in human A549 cells after 20 hrs; assay type: functional, cell-based
[3] = tested on: A549; assay: Cell cycle arrest in human A549 cells assessed as minimum concentration required to induce accumulation at G2/M phase after 20 hrs by propidium iodide staining-based flow cytometry; assay type: functional
Outline: (§2)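 A549 cells (RPMI 1640, 10% FCS, glutamine, antibiotics) exposed 20 h to ligand or vehicle. Cells fixed, RNase-treated and stained with propidium iodide. DNA content read by flow cytometry. The lowest concentration giving maximal G2/M arrest is reported.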

[4] = tested on: A2780; assay: Resistance index, ratio of IC50 for human compound-resistant A2780AD cells to IC50 for human compound-sensitive A2780 cells
[5] = Cytotoxicity against compound-resistant human A2780AD cells after 24 hrs by MTT assay; assay type: functional, cell-based; conditions: A2780 ADR; outline: as §1
[6] = tested on: A549; assay: Induction of abberant mitosis in human A549 cells assessed as metaphase mitotic cells with type III mitotic spindles at 200 uM after 4 hrs relative to control; assay type: functional, cell-based
Outline: (§3)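 A549 cells grown overnight on coverslips, then treated 4 h with ligand (50 nM or 200 µM) or DMSO vehicle. Cells permeabilized with Triton X-100 and fixed in 3.7% formaldehyde. Microtubules stained with DM1A anti-α-tubulin antibody and DNA with Hoechst 33342. Spindle and microtubule morphology examined by epifluorescence microscopy.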

[7] = tested on: A549; assay: Induction of abberant mitosis in human A549 cells assessed as metaphase mitotic cells with DNA forming a ring surrounding mono-aster of microtubule at 200 uM after 4 hrs relative to control; assay type: functional, cell-based; outline: as §3
[8] = Displacement of pironetin from tubulin in cell-free system assessed as unbound pironetin concentration at 200 uM after 15 mins by HPLC method
Outline: (§4)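 Tubulin (25 µM in GAB: 3.4 M glycerol, 10 mM sodium phosphate, 1 mM EGTA, 1 mM GTP, pH 6.5) preincubated 15 min at 37 °C with 200 µM analogue or DMSO. 30 µM pironetin then added for a further 15 min. Docetaxel (10 µM) added as internal standard. Unreacted pironetin extracted three times with CH2Cl2 and quantified by reverse-phase HPLC, UV at 230 nm. Mean of three measurements ± SE.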

[9] = tested on: A549; assay: Induction of microtubule cytoskeleton depolymerization in human A549 cells at 200 uM after 4 hrs by immunofluorescence assay; assay type: cell-based
[10] = Inhibition of tubulin assembly assessed as concentration of tubulin required to produce assembly at 100 uM after 30 mins
Outline: (§5)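 Purified tubulin (20 µM) incubated 30 min at 37 °C in GAB (3.4 M glycerol, 10 mM sodium phosphate, 1 mM EGTA, 1 mM GTP, pH 6.5) with 25 µM pironetin or docetaxel, 100 µM analogue, or DMSO vehicle. Critical concentration for assembly determined. Mean of five measurements ± SE.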

[11] = Displacement of pironetin from tubulin in cell-free system assessed as bound pironetin concentration at 200 uM after 15 mins by HPLC method; outline: as §4
[12] = tested on: A549; assay: Induction of abberant mitosis in human A549 cells assessed as metaphase mitotic cells with DNA forming a ring surrounding mono-aster of microtubule at 50 nM after 4 hrs relative to control; assay type: functional, cell-based; outline: as §3
[13] = tested on: A549; assay: Induction of microtubule cytoskeleton depolymerization in human A549 cells at 50 nM after 4 hrs by immunofluorescence assay; assay type: cell-based; outline: as §3
[14] = tested on: A549; assay: Cell cycle arrest in human A549 cells assessed accumulation at G2/M phase at 50 nM after 20 hrs by propidium iodide staining-based flow cytometry; assay type: functional; outline: as §2
[15] = tested on: A549; assay: Induction of abberant mitosis in human A549 cells assessed as metaphase mitotic cells with type III mitotic spindles at 50 nM after 4 hrs relative to control; assay type: functional, cell-based; outline: as §3
[16] = Inhibition of tubulin assembly assessed as concentration of tubulin required to produce assembly at 25 uM after 30 mins; outline: as §5
[17] = Binding affinity to tubulin after 15 min; outline: as §4

SMILES	Activity [8]	Activity [10]	Activity [11]	Activity [16]	Activity [17]	IC50 [1]	Activity [2]	Activity [3]	Ratio IC50 [4]	IC50 [5]	Activity [6]	Activity [7]	Activity [9]	Activity [12]	Activity [13]	Activity [14]	Activity [15]
CCCCC[C@@H](C[C@@H](O)C[C@H]1CC=CC(=O)O1)OC	–	–	–	–	–	33.7 µM	inactive	200 µM	0.74	25.2 µM	–	–	–	–	–	–	–
CCCCC[C@H](CCC[C@H]1CC=CC(=O)O1)OC	15 µM	3.85 µM	10 µM	–	–	17.1 µM	–	50 µM	0.7	12.2 µM	Active	Active	Active	–	–	–	–
C/C=C/C[C@H](C)[C@@H](OC)[C@@H](C)[C@H](O)C[C@H]1OC(=O)C=C[C@H]1CC [PIRONETIN]	–	–	–	> 15 µM	23.4 µM	0.0029 µM	inactive	–	1	0.003 µM	–	–	–	Active	Active	Active	Active
CC(=O)O[C@H]1C(=O)[C@@]2(C)[C@H]([C@H](OC(=O)c3ccccc3)[C@]3(O)C[C@H](OC(=O)[C@H](O)[C@@H](NC(=O)c4ccccc4)c4ccccc4)C(C)=C1C3(C)C)[C@]1(OC(C)=O)CO[C@@H]1C[C@@H]2O [PACLITAXEL]	–	–	–	–	–	0.00082 µM	–	–	1157	0.949 µM	–	–	–	–	–	–	–
CCCCC[C@@H](CCC[C@@H]1CC=CC(=O)O1)OC	15 µM	3.75 µM	10 µM	–	–	14.9 µM	inactive	50 µM	0.77	11.5 µM	–	–	–	–	–	–	–
CCCCC[C@@H](C[C@H](O)C[C@H]1CC=CC(=O)O1)OC	–	–	–	–	–	53.7 µM	inactive	200 µM	0.89	48 µM	–	–	–	–	–	–	–
CCCCC[C@@H](CCC[C@H]1CC=CC(=O)O1)OC	–	3.73 µM	–	–	–	20.6 µM	inactive	50 µM	0.45	9 µM	Active	Active	Active	–	–	–	–
CC(=O)O[C@@]12CO[C@@H]1C[C@H](O)[C@@]1(C)C(=O)[C@H](O)C3=C(C)[C@@H](OC(=O)[C@H](O)[C@@H](NC(=O)OC(C)(C)C)c4ccccc4)C[C@@](O)([C@@H](OC(=O)c4ccccc4)[C@H]21)C3(C)C	–	–	–	0.4 µM	–	–	–	–	–	–	–	–	–	–	–	–	–
CCCCC[C@H](C[C@@H](O)C[C@@H]1CC=CC(=O)O1)OC	–	–	–	–	–	54.5 µM	inactive	200 µM	1.67	91.5 µM	–	–	–	–	–	–	–
CCCCC[C@@H](C[C@@H](O)C[C@@H]1CC=CC(=O)O1)OC	–	–	–	–	–	49.4 µM	inactive	200 µM	0.93	46.3 µM	Active	Active	Active	–	–	–	–

Continued, in another order:

Activity [8]	Activity [10]	Activity [11]	Activity [16]	Activity [17]	SMILES	IC50 [1]	Activity [2]	Activity [3]	Ratio IC50 [4]	IC50 [5]	Activity [6]	Activity [7]	Activity [9]	Activity [12]	Activity [13]	Activity [14]	Activity [15]
10 µM	–	4 µM	–	–	CCCCC[C@@H](C[C@H](O)C[C@@H]1CC=CC(=O)O1)OC	35.4 µM	inactive	100 µM	0.74	26.3 µM	–	–	–	–	–	–	–
10 µM	–	4 µM	–	–	CCCCC[C@H](C[C@H](O)C[C@@H]1CC=CC(=O)O1)OC	22.9 µM	inactive	100 µM	1.3	30 µM	–	–	–	–	–	–	–
15 µM	3.79 µM	10 µM	–	–	CCCCC[C@H](CCC[C@@H]1CC=CC(=O)O1)OC	14.4 µM	–	50 µM	1.42	20.5 µM	Active	Active	Active	–	–	–	–
–	3.44 µM	–	–	–	CCCCC[C@H](C[C@@H](O)C[C@H]1CC=CC(=O)O1)OC	28.9 µM	inactive	100 µM	0.62	18.1 µM	–	–	–	–	–	–	–
10 µM	3.39 µM	4 µM	–	–	CCCCC[C@H](C[C@H](O)C[C@H]1CC=CC(=O)O1)OC	44 µM	inactive	100 µM	1.3	57.5 µM	–	–	–	–	–	–	–
